Screens from PubChem BioAssay.
An excerpt weighted towards active compounds, which were near 2.1% of everything screened.
Apaf-1 inh = inhibitors of human Apaf-1 apoptosome, primary screen, biochemical, DEVD-Rh110 fluorescence, uHTS; Apoptotic protease-activating factor 1 (Homo sapiens), O14727; reconstituted apoptosome caspase-3 activity; inhibition, % at 20 µM; 0.71% of 330,000 active; AID 489030, 2010; active = inhibition of at least 40% at 20 µM;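 note: plate controls were DMSO wells for no effect and DEVD-CHO caspase inhibitor wells for full effect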
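System: Apoptosome proteins | Medium: Hepes pH 7.5 with detergent and BSA | Also added: Cytochrome c trigger plus (Z-DEVD)2-Rh110 caspase-3 substrate | Incubation: 30 min compound preincubation, 50 min activation, room temperature | Detection: Rhodamine 110 fluorescence at Ex 480/Em 540 nm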
PP1 inh = PP1-alpha phosphatase inhibitors, primary screen, counter-screen for PP5 inhibitor project, biochemical, fluorescence, OMFP substrate, single point; 0.9% of 320,000 active; AID 2235, 2010; purified PP1alpha; inhibition, % at 6.7 µM; Serine/threonine-protein phosphatase PP1-alpha catalytic subunit (Homo sapiens), P62136;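 active = inhibition above the mean inhibition of all tested compounds plus 3 SD, computed separately for each screening campaign, cut at about 15% in these data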
Target sequence (P62136 whole entry, looked up): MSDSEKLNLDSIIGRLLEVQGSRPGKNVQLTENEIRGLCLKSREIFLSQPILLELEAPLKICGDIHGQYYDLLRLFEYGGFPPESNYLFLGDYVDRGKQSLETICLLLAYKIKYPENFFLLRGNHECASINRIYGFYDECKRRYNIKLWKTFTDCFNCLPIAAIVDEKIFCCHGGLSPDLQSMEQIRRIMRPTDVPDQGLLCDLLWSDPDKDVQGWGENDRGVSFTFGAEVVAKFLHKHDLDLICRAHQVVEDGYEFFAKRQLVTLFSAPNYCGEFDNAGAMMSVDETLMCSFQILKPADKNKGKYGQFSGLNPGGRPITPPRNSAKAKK
PP5 inh = PP5 phosphatase inhibitors, primary screen, biochemical, fluorescence. 0.18% of 320,000 active. purified PP5c, OMFP substrate fluorescence. inhibition, % at 6.7 µM. Serine/threonine-protein phosphatase 5 (Homo sapiens), P53041;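 active = inhibition above the campaign's mean inhibition across all tested compounds plus 3 SD, cut at about 9.5% in these data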;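 note: 0% = DMSO only and 100% = 100 µM cantharidin control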
GSTO1 counter = inhibitors of recombinant GSTO1, primary screen, counter-screen for RBBP9 inhibitor project, biochemical, fluorescence polarization; Glutathione S-transferase omega-1 (Homo sapiens), P78417; activity-based probe fluorescence polarization; inhibition, % at 5.96 µM; 1.1% of 300,000 active;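 active = inhibition above the campaign mean inhibition plus 3 SD, cut at about 35% in these data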;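 note: 0% = GSTO1-1 with DMSO and 100% = wells lacking GSTO1-1 enzyme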
Target sequence (P78417 whole entry, looked up): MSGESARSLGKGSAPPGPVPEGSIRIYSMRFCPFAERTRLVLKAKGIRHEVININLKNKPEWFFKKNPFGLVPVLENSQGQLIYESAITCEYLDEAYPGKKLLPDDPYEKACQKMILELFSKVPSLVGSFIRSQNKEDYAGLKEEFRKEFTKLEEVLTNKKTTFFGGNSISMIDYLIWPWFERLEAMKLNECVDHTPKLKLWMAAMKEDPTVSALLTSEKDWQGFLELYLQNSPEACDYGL
TDP2 absorb = human TDP2 enzyme inhibitors, primary screen, biochemical, epi absorbance, recombinant enzyme | Tyrosyl-DNA phosphodiesterase 2 (Homo sapiens), O95551 | T5PNP hydrolysis, p-nitrophenol absorbance 415 nm | inhibition, % at 12.8 µM | 0.34% of 370,000 active | AID 720702, 2013;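 active = inhibition above the mean of all tested compounds plus 3 SD, set per campaign, cut at about 25% in these data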;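 note: 0% = DMSO with enzyme and 100% = buffer with substrate but no TDP2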
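Test system: human TDP2 enzyme; Input: 120 nM TDP2 per well; Buffer or medium: Mg2+-containing Tris-HCl buffer, pH 7.5; Reagent: 5 mM T5PNP; Dosing: 12.8 µM single point, 1% DMSO; Incubation: reaction 2 h, 37 °C; Detection: p-Nitrophenol epi absorbance; Read-out: % inhibition relative to enzyme-containing and enzyme-free wells; Replicates: single well per compound.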
TDP2 inh conf = human TDP2 enzyme inhibitors, retest, confirmation, biochemical, epi absorbance, recombinant enzyme; shares compounds with TDP2 absorb; absorbance read-out; inhibition, % at 12.8 µM; 22% of 1,100 active; AID 743263, 2014; in the data active = inhibition above about 25%;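 note: 0% = vehicle with enzyme and 100% = no enzyme buffer only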
* = called active by the depositor; · = no result shown.

SMILES	Apaf-1 inh	PP1 inh	PP5 inh	GSTO1 counter	TDP2 absorb	TDP2 inh conf
COc1ccc2nc(NC(=O)c3ccccc3O)sc2c1	18.6	10.0	-0.7	8.0	15.0	·
CCOc1ccc2nc(NC(=S)N(C)C)sc2c1	-4.5	-1.2	4.0	-8.1	26.2*	17.2
COc1cc2c(c(O)c1OC)C1Cc3ccc(OC)c(OC)c3CN1CC2 (centres undefined)	·	·	·	·	-8.3	·
COc1cc(NCCCNC(C)C)c2nccc(C)c2c1	·	·	·	·	27.7*	27.6*
COc1ccc(C(O)c2nccc3cc(OC)c(OC)cc23)cc1OC (centres undefined)	-27.6	0.6	0.4	25.9	33.6*	15.5
Cc1nn(-c2ccccc2)c(N)c1C1(O)C(=O)N(C(C)C)c2ccccc21 (centres undefined)	2.8	-3.5	5.4	-2.3	7.4	·
CN(Cc1ccccc1)C(=O)OCc1cn(Cc2ccc(C(F)(F)F)cc2)nn1	·	·	·	·	-7.5	·
NS(=O)(=O)c1cccc(C(=O)NC2CCSc3ccccc32)c1 (centres undefined)	5.4	4.4	1.8	6.0	-6.0	·
C#CCOCCOCCOCCNc1nc(N2CCN(C(=O)CCCCCCCCCCNC(=O)[C@@H](CCC(=O)O)n3cc(CCCCCN)nn3)CC2)nc(N2CCN(C(=O)CCCCCCCCCCNC(=O)[C@H](CO)n3cc(CCCSC)nn3)CC2)n1	29.6	2.7	2.8	-0.5	·	·
CC(=O)C1=C(O)C(=O)N(c2cc(C(C)(C)C)on2)C1c1ccc(C(C)C)cc1 (centres undefined)	13.0	7.8	1.7	-11.2	·	·
Cc1cccc(-c2nnc(SCC(=O)c3ccc(F)cc3)n2C)c1	·	·	·	·	0.0	·
O=C(CSc1nnc(COc2ccccc2)n1Cc1ccco1)Nc1ccc2c(c1)OCO2	·	·	·	·	-1.0	·
COc1ccc(CCC2=NCCN2C(CC(C)C)c2nc3ccccc3[nH]2)cc1 (centres undefined)	·	·	·	·	7.3	·
c1ccc(OCCN2CCOCC2)cc1	0.0	-0.2	0.8	-4.9	31.3*	7.2
O=C1C2(CCCC13COC(c1ccc(O)cc1)OC3)COC(c1ccc(O)cc1)OC2 (centres undefined)	-126.9	-0.9	0.4	4.5	25.0*	2.7
O=C(CCc1ccccc1)N[C@H]1[C@@H](O)CCC[C@]12C(=O)N(Cc1ccccc1)c1ccccc12	·	·	·	·	-7.2	·
Cc1nn(C(C)C(=O)NCc2ccco2)c(=O)c2nn(-c3ccccc3)c(C)c12 (centres undefined)	-3.8	-2.3	3.8	0.2	28.2*	5.4
COC(=O)[C@]12C[C@H](CC(=O)NCCC(C)C)C(=O)N(Cc3ccccc3)C1=C[C@H](COCc1ccccc1)O[C@@H]2C	·	·	·	·	-1.2	·
CC1CCN(CCOc2cc(Cl)ccc2Cl)CC1	-0.7	-2.4	-0.4	-4.7	24.6*	1.4
CCOC(=O)c1ccc(NC(=O)C2C3CCC(C3)C2C(=O)O)cc1 (centres undefined)	11.7	-0.8	-5.4	-1.6	-4.8	·
COc1ccccc1NC(=O)c1cc(S(=O)(=O)NCc2ccccc2)ccc1F	12.8	0.6	0.5	12.5	-8.3	·
CCOC(=O)Cc1cc(=O)n2[nH]c(-c3ccccc3)cc2n1	-5.9	11.5	2.0	-1.6	·	·
CC(=O)CC[C@@H]1CC[C@]2(CCCN(C(=O)c3ccco3)C2)O1	·	·	·	·	5.2	·
O=C1CCC(=O)N1CC(=O)N1CCCc2ccccc21	-6.1	-4.4	-1.3	3.6	24.6*	12.6
CC(C)CC(=O)N1CCN(Cc2ccc(Cl)cc2)CC1	-5.9	1.8	4.2	1.2	26.2*	1.2
SMILES	Apaf-1 inh	PP1 inh	PP5 inh	GSTO1 counter	TDP2 absorb	TDP2 inh conf
COc1cc(/C=N/Nc2ccc([N+](=O)[O-])cc2S(=O)(=O)N2CCOCC2)cc(OC)c1OC	-16.8	-2.6	-3.4	4.4	-9.2	·
Cc1ccccc1C(=O)Nc1cccc(NC(=O)c2cccnc2)c1	1.4	-0.7	-0.4	1.4	25.5*	-0.3
COc1ccc(/C=N/Nc2nncn2N)cc1Br	27.2	1.6	0.2	29.4	75.3*	7.7
Cc1cc(C)c(S(=O)(=O)N2CCN(C(=O)c3ccc4c(c3)OCO4)CC2)c(C)c1	8.7	1.7	1.2	-0.4	28.7*	-4.7
COc1ccc(NC(=O)C2CCN(C(=O)[C@@H]3Cc4ccccc4CN3)CC2)cc1	-3.1	2.9	1.1	1.9	27.9*	2.0
Cc1ccc(-n2ncc3c(NNC(=O)c4ccco4)ncnc32)c(C)c1	4.3	-4.6	0.5	11.2	13.2	·
O=c1[nH]c2c(s1)C(c1ccco1)C1C3CCC(C3)C1S2 (centres undefined)	22.8	2.1	2.3	-20.9	33.5*	7.5
COC(=O)CCC(=O)OC1(C)C(=O)C=C2C=C(C3CC3)N(C3CCCCC3)C=C2C1=O (centres undefined)	62.4*	4.6	7.8	18.9	28.9*	2.6
NC(=O)CSc1nnc2ccc(-c3ccco3)nn12	-18.7	2.4	-2.3	-0.9	17.4	·
Cc1c(CN2CCN(c3ncc(Cc4ccccc4)cn3)CC2)c(=O)n(-c2ccccc2)n1C	·	·	·	·	6.6	·
Nc1c(C(=O)N2CCN(CCc3ccccc3)CC2)cnn1-c1ccccc1	·	·	·	·	-14.1	·
O=C(O)c1ccc2[nH]c3c(c2c1)CSCC3	-7.8	-1.0	-0.5	17.0	·	·
O=S(=O)(c1ccc(-c2ccon2)s1)N1CCCC1	-11.9	-1.4	0.3	3.4	26.5*	5.4
Cc1nnc(N/N=C/c2ccccc2F)n1N	-2.3	0.2	0.8	5.8	49.9*	8.3
CC1(C)Cc2ccccc2C(Nn2cnnc2)=N1	3.9	-0.1	0.1	7.3	1.9	·
O=C1C=C(NCCc2cc(Br)c(O)c(Br)c2)C(=O)c2ncccc21	·	·	·	·	47.9*	59.9*
CN1CCc2c(sc(NC(=O)c3ccc4ccccc4c3)c2C(N)=O)C1	31.6	0.5	1.4	-23.4	·	·
Cc1ccccc1NC(=O)CSc1n[nH]c(-c2ccco2)n1	-1.2	2.0	-1.4	17.2	-0.8	·
CC(=O)N(C)c1ccc(NC(=O)Cc2cccs2)cc1	-3.8	-4.5	3.4	-0.8	25.1*	3.5
Nc1ccc(OC(=O)Nc2ccc(O)cc2)cc1	15.7	0.7	3.0	59.0*	29.5*	12.3
O=C(O)[C@@H]1CCCN1C(=O)CCc1c[nH]c2ccccc12	0.8	1.6	-0.6	2.2	25.2*	-15.2
CC1(c2nnnn2-c2ccc3c(c2)OCCO3)CSCC(=O)N1CCc1c[nH]c2ccccc12 (centres undefined)	·	·	·	·	2.5	·
C[C@@H]1COc2cccc(N3CCSCC3)c2S(=O)(=O)N1C	·	·	·	·	3.9	·
